Results collected from several papers.
Protocols differ between the studies behind these lines.
Target: Serine/threonine-protein kinase TAO2 (TAOK2, Homo sapiens, UniProt Q9UL54)
Residues used in one study (Q9UL54 1-1235): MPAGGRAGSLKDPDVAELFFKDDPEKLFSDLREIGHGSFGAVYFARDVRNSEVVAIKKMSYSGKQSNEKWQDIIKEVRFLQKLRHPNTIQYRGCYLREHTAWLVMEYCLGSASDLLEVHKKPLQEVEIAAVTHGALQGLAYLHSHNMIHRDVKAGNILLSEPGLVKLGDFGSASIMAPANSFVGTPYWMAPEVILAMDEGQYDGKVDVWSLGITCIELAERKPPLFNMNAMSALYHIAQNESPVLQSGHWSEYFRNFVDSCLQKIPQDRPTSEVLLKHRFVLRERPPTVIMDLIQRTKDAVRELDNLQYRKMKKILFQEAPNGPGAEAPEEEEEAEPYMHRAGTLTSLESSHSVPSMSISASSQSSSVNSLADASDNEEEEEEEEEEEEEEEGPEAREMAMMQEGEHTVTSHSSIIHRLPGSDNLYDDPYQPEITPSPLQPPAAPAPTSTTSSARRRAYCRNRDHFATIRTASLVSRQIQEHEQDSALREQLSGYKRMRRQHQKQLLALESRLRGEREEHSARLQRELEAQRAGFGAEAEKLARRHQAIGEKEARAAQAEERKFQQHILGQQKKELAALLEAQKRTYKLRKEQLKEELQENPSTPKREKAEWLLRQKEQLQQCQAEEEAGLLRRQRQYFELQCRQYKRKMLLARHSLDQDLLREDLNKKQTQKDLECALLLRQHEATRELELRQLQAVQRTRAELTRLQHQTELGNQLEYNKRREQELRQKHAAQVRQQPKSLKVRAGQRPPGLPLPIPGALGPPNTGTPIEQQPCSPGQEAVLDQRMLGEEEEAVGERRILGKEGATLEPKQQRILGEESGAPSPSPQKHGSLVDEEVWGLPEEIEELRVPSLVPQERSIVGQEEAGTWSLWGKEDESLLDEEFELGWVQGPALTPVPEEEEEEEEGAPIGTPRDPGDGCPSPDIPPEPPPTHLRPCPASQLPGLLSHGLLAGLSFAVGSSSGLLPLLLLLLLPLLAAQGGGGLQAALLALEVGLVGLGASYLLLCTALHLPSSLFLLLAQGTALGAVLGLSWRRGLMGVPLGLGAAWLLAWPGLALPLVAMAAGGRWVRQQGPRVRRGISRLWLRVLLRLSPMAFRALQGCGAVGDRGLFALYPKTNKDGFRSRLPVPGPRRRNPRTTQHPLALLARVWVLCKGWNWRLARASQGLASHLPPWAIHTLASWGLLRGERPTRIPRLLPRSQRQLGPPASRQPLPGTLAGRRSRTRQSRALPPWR

SMILES	assay	conditions	quantity	result
O=C1CCc2cc(Nc3cc(OC4CCOCC4)c([N+](=O)[O-])cc3Cl)ccc2N1	cell-free assay, competition with immobilised ligand	1 µM	remaining binding	82%
CCN(CC)CCNC(=O)c1c(C)[nH]c(/C=C2\C(=O)Nc3ccc(F)cc32)c1C	enzyme activity, inhibitor	10 µM	inhibition	29%
c1ccc(CNc2nc(N3CCOc4ccccc43)nc3c2CCCC3)cc1	target engagement in cells, inhibitor, chemoproteomics	20 mM	inhibition	-2.6%
CCCOc1ccc([C@H]2[C@H](C(=O)O)[C@@H](c3ccc4c(c3)OCO4)CN2CC(=O)Nc2c(CC)cccc2CC)cc1	cell-free assay, competition with immobilised ligand	1 µM	remaining binding	74%
Fc1cccc(-n2cnc3c(NCc4nc5c(F)c(F)ccc5[nH]4)nc(N4CCOCC4)nc32)c1	binding, competition with immobilised ligand	10 µM	binding vs control	35%
C[C@@H]1CCN(c2nccc(-c3cnn4ncccc34)n2)C1	binding	1 µM	remaining binding	75%
CNC(=O)c1cc(Oc2ccc(NC(=O)Nc3ccc(Cl)c(C(F)(F)F)c3)cc2)ccn1	enzyme activity, inhibitor	0.3 µM	inhibition	84%
Nc1ncnc2occ(-c3ccc(NC(=O)Nc4cc(C(F)(F)F)ccc4F)cc3)c12	cell-free assay, inhibitor	20 µM	remaining signal	0%
O=C(Nc1ccc(Oc2ccc(F)cc2)cc1)N1CCc2ncccc2[C@H]1c1ccc(F)cc1	cell-free assay, competition with immobilised ligand	1 µM	remaining binding	100%
COc1cc(-c2cc(-c3ccc(N4CCNCC4)cc3)cnc2C)cc(OC)c1OC	enzyme activity, inhibitor	1 µM	inhibition	2%
CCCCNc1ncc2c(-c3ccc(F)cc3)nn(C[C@H]3CC[C@H](N)CC3)c2n1	target engagement in cells, inhibitor, chemoproteomics	20 mM	inhibition	24.3%
CCN(CC)c1ccc(C2=NNC(=O)CC2C)cc1[N+](=O)[O-] (centres unmarked)	enzyme activity, inhibitor	10 µM	remaining activity	95%
CN1CCN(c2cnc3c(C4CCN(C(=O)c5ccc(OC(F)(F)F)cc5N)CC4)ncnc3c2)CC1	cell-free assay, competition with immobilised ligand	1 µM	remaining binding	100%
Cc1cc(NC(=O)c2cccc3cc(-c4cccc5[nH]nc(N)c45)ccc23)ccc1F	enzyme activity, inhibitor	0.1 µM	activity vs control	86%
CC(C)(C)c1nc(-c2cccc(NS(=O)(=O)c3c(F)cccc3F)c2F)c(-c2ccnc(N)n2)s1	enzyme activity, inhibitor, radiometric	1 µM	remaining activity	35%
O=C(NS(=O)(=O)c1ccc(NCC2CCOCC2)c([N+](=O)[O-])c1)c1ccc(N2CCN(Cc3ccc(C(F)(F)F)cc3-c3ccc(Cl)cc3)CC2)cc1Oc1cnc2[nH]ccc2c1	cell-free assay, competition with immobilised ligand	1 µM	remaining binding	82%
Cc1ccc(Nc2nccc(N(C)c3ccc4c(C)n(C)nc4c3)n2)cc1S(N)(=O)=O	enzyme activity, inhibitor	10 µM	inhibition	93%
